Activity calls are given as the source filed them. No cut-off for these calls is given here.
Tests used:
MCF7 [1] = assay: Cytotoxicity against estrogen-dependent human MCF7 cells after 72 hrs by MTT assay; type: functional, cell-based; conditions: for IC50: MCF7, 72 h
Aromatase [2] = target: T1, Aromatase (Homo sapiens, UniProt P11511); assay: Inhibition of human recombinant aromatase expressed in baculovirus-infected cell system using 7-methoxy-trifluoromethylcoumarin as substrate after 30 mins by fluorescence assay
T1 sequence (P11511 whole entry): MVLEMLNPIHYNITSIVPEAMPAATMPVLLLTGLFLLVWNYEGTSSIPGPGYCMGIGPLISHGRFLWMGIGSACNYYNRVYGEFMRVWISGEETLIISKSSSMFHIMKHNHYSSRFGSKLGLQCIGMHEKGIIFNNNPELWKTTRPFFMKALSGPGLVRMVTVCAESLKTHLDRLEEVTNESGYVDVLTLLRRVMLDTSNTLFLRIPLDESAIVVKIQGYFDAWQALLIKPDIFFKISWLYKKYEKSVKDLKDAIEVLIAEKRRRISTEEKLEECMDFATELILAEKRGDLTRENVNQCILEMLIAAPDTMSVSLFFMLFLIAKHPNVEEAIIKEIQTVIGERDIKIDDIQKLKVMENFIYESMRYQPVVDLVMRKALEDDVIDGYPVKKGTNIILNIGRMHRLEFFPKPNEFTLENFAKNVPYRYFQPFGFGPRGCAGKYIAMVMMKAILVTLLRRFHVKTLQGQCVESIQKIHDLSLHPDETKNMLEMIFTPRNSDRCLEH

MCF7 [3] = assay: Cytotoxicity against […] human MCF7 cells after 72 hrs by MTT assay; type: functional, cell-based
How it was run: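 MCF-7 cells were raised without estrogen and without phenol red. They were seeded at 15,000/well, incubated overnight at 37 °C, then treated 72 h with freshly dissolved compounds. Viability was read by MTT (4 h), with DMSO solubilization and absorbance at 570 nm, and IC50 was calculated.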

[4] = Ratio of IC50 for human MCF7 cells to IC50 for human recombinant aromatase
Aromatase [5] = target: T1, Aromatase

Compound | IC50 (Aromatase [2]; read-out: IC50) [µM] | Ratio IC50 [4] | also measured
O=C1c2ccccc2OCC1c1cccnc1 (configuration not stated) |  |  | IC50 (MCF7 [1]): 31 µM
O=C1c2cc(Br)ccc2OCC1c1ccccc1 (configuration not stated) |  |  | IC50 (MCF7 [1]): 100 µM
O=C1c2cc(F)ccc2OCC1c1ccccc1 (configuration not stated) |  | 2 | 
O=C1c2ccccc2OCC1c1ccc(C(F)(F)F)cc1 (configuration not stated) |  | 2 | IC50 (Aromatase [2]): Not Active
COc1ccc2c(c1)C(=O)C(c1ccc(Oc3ccccc3)cc1)CO2 (configuration not stated) |  |  | IC50 (Aromatase [2]): Not Active
O=C1c2cc(F)cc(F)c2OCC1c1ccccc1 (configuration not stated) |  | 2 | IC50 (Aromatase [2]): Not Active
O=C1c2ccccc2OCC1c1cc(F)cc(F)c1 (configuration not stated) | 20 |  | 
O=C1c2ccccc2OCC1c1ccc(-c2ccccc2)cc1 (configuration not stated) |  |  | growth inhibition (GI) (MCF7 [1]): inactive
O=c1c(-c2ccccc2)coc2ccccc12 [ISOFLAVONE] |  |  | IC50 (Aromatase [5]): Not Active

More lines, main results first:

IC50 (Aromatase [2]; read-out: IC50) [µM] | Compound | Ratio IC50 [4] | also measured
2.5 | COc1ccc2c(c1)C(=O)C(c1cccnc1)CO2 (configuration not stated) |  | growth inhibition (GI) (MCF7 [1]): inactive; growth inhibition (GI) (MCF7 [3]): inactive
35 | O=C1c2ccccc2OCC1c1cccc(F)c1 (configuration not stated) | 2 | 
190 | O=C1c2c(ccc3ccccc23)OCC1c1ccc(Oc2ccccc2)cc1 (configuration not stated) |  | 
33 | O=C1c2ccccc2OCC1c1ccc(F)cc1 (configuration not stated) | 2 | 
15 | O=C1c2cccc(F)c2OCC1c1ccccc1 (configuration not stated) | 2 | 
24 | O=C1c2ccccc2OCC1c1ccccc1F (configuration not stated) | 2 | 
0.8 | O=C1c2cc(F)ccc2OCC1c1cccnc1 (configuration not stated) |  | growth inhibition (GI) (MCF7 [1]): inactive
67.1 | O=C1c2cccc(F)c2OCC1c1cccnc1 (configuration not stated) |  | IC50 (MCF7 [1]): 43 µM
